In PubChem BioAssay AID463152 (The Scripps Research Institute Molecular Screening Center, 2010) one finds IC50 data, which are given here for one compound.

The structures appear in SMILES notation.

In the test the target is Nuclear receptor ROR-alpha (Homo sapiens) (UniProt P35398). Description: dose-dependent lowering of GAL4-RORa luciferase – cell-based, luminescence, assay provider, RORA inverse agonist project, dose response (AID 463152). The following applies: HEK293T GAL4-RORa LBD luciferase reporter, 20 h. The essentials: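 Measure: IC50 from four-parameter fit of signal relative to DMSO | Assay system: HEK293T with GAL4-RORα LBD and UAS-luciferase reporter | Repeats: Eight replicates | Detection: Luminescence | Control set: DMSO vehicle-treated cells as normalization reference | Timing: 20 h compound exposure after 24 h reverse transfection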
Chain of Nuclear receptor ROR-alpha (Homo sapiens) (P35398 whole entry, looked up, the tested form may be a part): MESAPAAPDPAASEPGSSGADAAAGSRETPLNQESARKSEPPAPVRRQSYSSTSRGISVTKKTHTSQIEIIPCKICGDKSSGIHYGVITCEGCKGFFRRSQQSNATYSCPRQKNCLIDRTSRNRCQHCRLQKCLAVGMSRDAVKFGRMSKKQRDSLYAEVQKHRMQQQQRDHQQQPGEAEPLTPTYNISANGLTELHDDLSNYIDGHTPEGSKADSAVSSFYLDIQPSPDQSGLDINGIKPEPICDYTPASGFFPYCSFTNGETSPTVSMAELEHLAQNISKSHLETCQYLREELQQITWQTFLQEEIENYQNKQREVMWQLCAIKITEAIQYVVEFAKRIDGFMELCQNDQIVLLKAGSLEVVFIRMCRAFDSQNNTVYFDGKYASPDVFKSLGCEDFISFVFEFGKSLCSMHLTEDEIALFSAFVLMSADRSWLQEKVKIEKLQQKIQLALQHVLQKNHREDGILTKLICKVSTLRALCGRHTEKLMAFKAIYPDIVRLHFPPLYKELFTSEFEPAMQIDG

As for `O=S(=O)(Nc1ccc(C(O)(C(F)(F)F)C(F)(F)F)cc1)c1cccs1`, the IC50 was 480 nM.

By IC50 is commonly meant the midpoint of a concentration-inhibition curve.
